Measured values as given in ChEMBL document CHEMBL5316305, “An Empirical Quantitative Structure-Activity Relationship Equation Assists the Discovery of High-Affinity Phosphodiesterase 4D Inhibitors as Leads to PET Radioligands” (J Med Chem, 2023).

Key:
[1] = Inhibition of PDE4D7 S129D mutant (unknown origin) preincubated for 5 to 10 mins followed by substrate addition and measured for 10 mins by coupled enzyme based fluorescence analysis; set-up: species or system Homo sapiens
Outline: (§1)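 Mutationally activated dimeric enzymes: PDE4D7-S129D (PDE4D*) and PDE4B1-S133D (PDE4B*). A real-time coupled enzyme assay measured inhibition instead of a fluorescein-labeled cAMP substrate, because the label prevents UCR2 closure. PDE4B* was used to assess subtype selectivity. The method otherwise followed earlier work.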

[2] = molecular target: T1, 3',5'-cyclic-AMP phosphodiesterase 4B (Homo sapiens, UniProt Q07343, S133D); test: Inhibition of PDE4B1 S133D mutant (unknown origin) preincubated for 5 to 10 mins followed by substrate addition and measured for 10 mins by coupled enzyme based fluorescence analysis; outline: as §1
[3] = Selectivity index, ratio of IC50 for PDE4B1 S133D mutant (unknown origin) to IC50 for PDE4D7 S129D mutant (unknown origin)
Outline: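 B/D ratio is the IC50 against PDE4B1-S133D (PDE4B*) divided by the IC50 against PDE4D7-S129D (PDE4D*). Both IC50s come from the real-time coupled enzyme assay on the mutationally activated dimeric enzymes.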

[4] = molecular target: T1, 3',5'-cyclic-AMP phosphodiesterase 4B; test: Inhibition of human PDE4B1 S133D mutant by coupled enzyme based fluorescence analysis; outline: as §1
[5] = Inhibition of human PDE4D7 S129D mutant by coupled enzyme based fluorescence analysis
Homo sapiens = species: Homo sapiens; test: Selectivity index, ratio of IC50 for human PDE4B1 S133D mutant to IC50 for human PDE4D7 S129D mutant

T1 sequence (Q07343 whole entry S133D): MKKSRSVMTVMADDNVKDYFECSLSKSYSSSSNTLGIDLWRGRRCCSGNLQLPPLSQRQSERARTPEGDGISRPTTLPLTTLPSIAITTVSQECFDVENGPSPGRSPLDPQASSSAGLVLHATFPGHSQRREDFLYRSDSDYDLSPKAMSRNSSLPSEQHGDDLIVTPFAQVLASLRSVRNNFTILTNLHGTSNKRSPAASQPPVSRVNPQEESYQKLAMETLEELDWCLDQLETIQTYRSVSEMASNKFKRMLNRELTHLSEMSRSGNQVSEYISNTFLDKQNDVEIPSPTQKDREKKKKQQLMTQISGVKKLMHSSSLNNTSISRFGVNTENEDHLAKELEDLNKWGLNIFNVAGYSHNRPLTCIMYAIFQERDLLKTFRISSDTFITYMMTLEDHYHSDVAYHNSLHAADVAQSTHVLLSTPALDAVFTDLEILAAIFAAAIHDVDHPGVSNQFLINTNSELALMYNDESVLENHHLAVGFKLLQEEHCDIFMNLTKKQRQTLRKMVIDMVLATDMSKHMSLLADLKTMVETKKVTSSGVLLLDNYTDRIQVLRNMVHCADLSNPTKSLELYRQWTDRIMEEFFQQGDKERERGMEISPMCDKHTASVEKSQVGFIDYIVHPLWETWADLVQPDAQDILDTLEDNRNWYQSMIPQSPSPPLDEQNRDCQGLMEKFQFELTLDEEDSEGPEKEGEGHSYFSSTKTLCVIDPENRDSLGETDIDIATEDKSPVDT

SMILES	IC50 [1] [nM]	IC50 [2] [nM]	Ratio IC50 [3]	IC50 [4] [nM]	logIC50 [1]	IC50 [5] [nM]	Ratio IC50 (Homo sapiens)
COc1ccc(Oc2cn[nH]c2)nc1-c1cccc(C(F)(F)F)c1	3540	3240	0.92				
COc1ccc(Cc2cnn(C)c2)nc1-c1cccc(OC(F)F)c1	11	1440	137				
COc1cccc(-c2nc(Cn3cncn3)ccc2OC(F)F)c1	42	> 10000					
COc1ccc(Cn2ncnn2)nc1-c1cccc(OC(F)F)c1	21	> 10000					
COc1cccc(-c2nc(Cn3cnc(C(F)(F)F)n3)ccc2OC(F)F)c1	743	> 10000					
COc1ccc(Cc2cn[nH]c2)nc1-c1cccc([N+](=O)[O-])c1				280			
COc1cccc(-c2nc(Cc3cncnc3)ccc2OC(F)F)c1	10.2	1190	116				
COc1cccc(-c2nc(Cc3ccc(CCCO)cc3)ccc2OC(F)F)c1	24	> 10000					
COc1ccc(Cc2cn[nH]c2)nc1-c1cccc(F)c1	23.8	995	42				
COc1ccc(Cc2ccc(CCCO)cc2)nc1-c1cccc(OC(F)F)c1	16	> 10000					
COc1cccc(-c2nc(Cc3ccncc3)ccc2OC(F)F)c1	3.9	621	159				
Fc1cccc(-c2nc(Cn3ccnc3)ccc2OC(F)F)c1	3.7	198	54		0.57 log(nM)		
FC(F)Oc1cccc(-c2nc(Cn3ccnc3)ccc2OCc2ccccc2)c1	174	> 10000					
COc1ccc(Cc2cn[nH]c2)nc1-c1cccc(OC(F)(F)F)c1	46	7440	162				
COc1cccc(-c2nc(CNc3cn[nH]c3)ccc2OC(F)F)c1	530	2270	4				
COc1ccc(Cn2cccn2)nc1-c1cccc(F)c1	5530	> 10000					
FC(F)Oc1ccc(Cc2ccncc2)nc1-c1cccc(OCc2ccccc2)c1	171	143	0.84				
COc1ccc(Cc2cnn(C)c2)nc1-c1cccc(Cl)c1				858		0.5	1670
COc1ccc(Cn2cnnn2)nc1-c1cccc(OC(F)F)c1	16	1260	81				

SMILES	IC50 [1] [nM]	IC50 [2] [nM]	Ratio IC50 [3]	IC50 [4] [nM]	logIC50 [1]	IC50 [5] [nM]	Ratio IC50 (Homo sapiens)
COc1cccc(-c2nc(Cn3cccn3)ccc2OC(F)F)c1	281	1060	4				
COc1cccc(-c2nc(Cn3cnnn3)ccc2OC(F)F)c1	23	646	28				
COc1cccc(-c2nc(Cc3cnn(C)c3)ccc2OC(F)F)c1	3.5	853	244				
COc1ccc(Cc2ccncc2)nc1-c1cccc(OC(F)F)c1	1.8	665	364		0.26 log(nM)		
COc1ccc(Cc2ccncc2)nc1-c1cccc(Cl)c1				720			
Fc1cccc(-c2nc(Nc3cn[nH]c3)ccc2OC(F)F)c1	136	1750	13				
COc1ccc(Cn2cnc(C(F)(F)F)n2)nc1-c1cccc(OC(F)F)c1	785	> 10000					
FC(F)Oc1ccc(Cn2ccnc2)nc1-c1cccc(OCc2ccccc2)c1	85	46	0.54				
COc1ccc(Cn2cncn2)nc1-c1cccc(OC(F)F)c1	15	> 10000					
COc1cccc(-c2nc(Cc3cn[nH]c3)ccc2OC)c1	13	2130	165		1.11 log(nM)		
COc1ccc(Cc2ccc(CCO)cc2)nc1-c1cccc(OC(F)F)c1	4	> 10000					
COc1ccc(Cn2cccn2)nc1-c1cccc(Cl)c1	1150	9170	8				
COc1ccc(Cn2ccnc2)nc1-c1cccc(OC(F)F)c1	1.06	593	559				
COc1ccc(Cc2cn[nH]c2)nc1-c1cccc(OC(F)F)c1	1.4	1070	793				
COc1cccc(-c2nc(Cn3ccnc3)ccc2OC(F)F)c1	2.1	513	242				
COc1cccc(-c2nc(COc3cn[nH]c3)ccc2OC(F)F)c1	372	> 10000					
COc1ccc(Cn2cccn2)nc1-c1cccc(C(F)(F)F)c1	> 10000	> 10000					
COc1cccc(-c2nc(Cn3ncnn3)ccc2OC(F)F)c1	17	> 10000					
Fc1cccc(-c2nc(Oc3cn[nH]c3)ccc2OC(F)F)c1	70	3110	45				

Continued, values first:

IC50 [1] [nM]	IC50 [2] [nM]	Ratio IC50 [3]	IC50 [4] [nM]	logIC50 [1]	IC50 [5] [nM]	Ratio IC50 (Homo sapiens)	SMILES
446	274	0.61					FC(F)Oc1ccc(Cc2cn[nH]c2)nc1-c1cccc(OCc2ccccc2)c1
744	> 10000						Fc1ccc(Cc2cn[nH]c2)nc1-c1cccc(Cl)c1
873	1930	2					COc1cccc(-c2nc(C(=O)c3cn[nH]c3)ccc2OC(F)F)c1
529	2530	5					COc1ccc(Nc2cn[nH]c2)nc1-c1cccc(F)c1
6.9	4000	581					COc1cccc(-c2nc(Cc3ccc(CCO)cc3)ccc2OC(F)F)c1
186	7850	42					COc1ccc(Cc2cn[nH]c2)nc1-c1cccc(C(F)(F)F)c1
			1120				COc1ccc(Cc2ccncc2)nc1-c1cccc([N+](=O)[O-])c1
836	4540	5					COc1ccc(Oc2cn[nH]c2)nc1-c1cccc(F)c1
281	> 10000						COc1cccc(-c2nc(Oc3cn[nH]c3)ccc2OC(F)F)c1
12.3	764	62					COc1cccc(-c2nc(Cc3cccnc3)ccc2OC(F)F)c1
0.3	81	270					O=[N+]([O-])c1cccc(-c2nc(Cn3ccnc3)ccc2OC(F)F)c1
468	3160	7					COc1ccc(Nc2cn[nH]c2)nc1-c1cccc(Cl)c1
2.7	521	193					COc1cccc(-c2nc(Cc3cn[nH]c3)ccc2OC(F)F)c1
7.6	1070	141					Fc1cccc(-c2nc(Cc3cn[nH]c3)ccc2OC(F)F)c1
0.36	91	254					O=[N+]([O-])c1cccc(-c2nc(Cc3cn[nH]c3)ccc2OC(F)F)c1
306	4160	14					COc1ccc(Oc2cn[nH]c2)nc1-c1cccc(Cl)c1
188	2500	13					COc1ccc(Nc2cn[nH]c2)nc1-c1cccc(OC(F)F)c1
1550	> 10000						COc1ccc(Oc2cn[nH]c2)nc1-c1cccc(OC(F)F)c1
658	> 10000						COc1cccc(-c2nc(Nc3cn[nH]c3)ccc2OC(F)F)c1
610	> 7760						FC(F)Oc1cccc(-c2nc(Cc3ccncc3)ccc2OCc2ccccc2)c1
13	730	57					COc1ccc(Cc2cn[nH]c2)nc1-c1ccc2nonc2c1
164	> 10000						FC(F)Oc1cccc(-c2nc(Cc3cn[nH]c3)ccc2OCc2ccccc2)c1
4310	> 10000						COc1ccc(Nc2cn[nH]c2)nc1-c1cccc(C(F)(F)F)c1
6	923	154					COc1ccc(Cc2cn[nH]c2)nc1-c1cccc(Cl)c1
